Legend:
[1] = tested on: RAW264.7; assay: Antiinflammatory activity in mouse RAW264.7 cells assessed as inhibition of LPS-induced nitric oxide production after 18 hrs by Griess assay; type: functional, cell-based; details: RAW264.7, 18 h
Outline: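 LPS-stimulated RAW 264.7 macrophages. Cell viability was first checked by MTT at concentrations up to 100 μM, so that NO inhibition could be separated from cytotoxicity. N-monomethyl-L-arginine served as positive control. Each experiment was run in triplicate. IC50 is given as mean ± SD of three independent experiments.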

[2] = Cytotoxicity against mouse RAW264.7 cells assessed as cell survival up to 100 uM by MTT assay; type: cell-based; details: read-out: Survival
Outline: (§1)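 RAW 264.7 macrophages were screened by MTT before the LPS-induced NO assay to rule out cytotoxicity. Concentrations went up to 100 μM, including 50 μM, and the read-out was percent cell survival. All experiments were run in triplicate.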

[3] = Cytotoxicity against mouse RAW264.7 cells assessed as cell survival at 50 uM by MTT assay; type: cell-based; details: read-out: Survival; outline: as §1

Compound	IC50 [1]	viability [2]	viability at 50 µM [3]
CC(=O)O[C@H](C[C@@H](O)C/C=C1/C=CC(=O)O1)C[C@H](O)/C=C/c1ccccc1	7.5 µM	> 90%	
CC(=O)O[C@H](C[C@@H](O)C[C@@H]1OC(=O)C=C[C@@H]1O)C[C@H](O)/C=C/c1ccccc1			< 15%
O=C1C=CC[C@H](C[C@@H]2C[C@H](O)C[C@H](/C=C/c3ccccc3)O2)O1	4.2 µM	> 90%	
CC(=O)O[C@H](C[C@@H](O)C[C@H](O)/C=C/c1ccccc1)C[C@@H]1OC(=O)C=C[C@@H]1O	27.6 µM	> 90%	
CC(=O)O[C@H](C[C@@H](O)C[C@H](O)/C=C/c1ccccc1)C[C@H]1CC=CC(=O)O1	> 50 µM	> 90%	
O=C1C=C[C@H](O)[C@H](C[C@H](O)C[C@@H](O)C[C@H](O)/C=C/c2ccccc2)O1	13.8 µM	> 90%	
CNC(=N)NCCC[C@H](N)C(=O)O [TILARGININE]	45 µM		
O=C1C=CC[C@H](C[C@H](O)C[C@@H](O)C[C@H](O)/C=C/c2ccccc2)O1	3.2 µM	> 90%	
CC(=O)O[C@@H](C/C=C1/C=CC(=O)O1)C[C@@H](O)C[C@H](O)/C=C/c1ccccc1	3.4 µM	> 90%	
CC(=O)O[C@H](C[C@@H](O)C[C@H]1CC=CC(=O)O1)C[C@H](O)/C=C/c1ccccc1	> 50 µM		
CC(=O)O[C@H](C[C@H](C[C@H](O)/C=C/c1ccccc1)OC(C)=O)C[C@H]1CC=CC(=O)O1	> 50 µM		

Reference: ChEMBL document CHEMBL3785060, “Nitric Oxide Inhibitory Activity and Absolute Configurations of Arylalkenyl α,β-Unsaturated δ/γ-Lactones from Cryptocarya concinna” (J Nat Prod, 2016)
